pEC50: −log10 of the molar value. The source made the active and inactive calls.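 The calls were made as follows: active = compounds whose fitted half-maximal concentration for reducing fibroblast viability is 100 µM or lower; inactive = the rest.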 Some results are limits rather than exact numbers.

The results in this text go back to PubChem BioAssay AID821 (SRMLSC, 2007).

In this test the test system is LL 47 lung fibroblast viability, ATP luminescence. The test can be described thus: inhibition of LL 47 lung fibroblast growth, concentration-response curve, selectivity screen for endothelial cell growth inhibitor project, cellular system, ATP luminescence readout (AID 821). In short, it runs like this:
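Material – LL 47 human lung fibroblasts · Input – 1,150 cells/well · Doses – compound concentration series from 0.039 to 20 µM, 0.2% DMSO · Timing – 72 h exposure, 37 °C · Detection – CellTiter-Glo luminescence · Read-out basis – percent viability relative to untreated wells, EC50 via 4-parameter fit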

As for `CC1(C)Cc2ccccc2C(NNC(=O)c2ccccn2)=N1`, the negative-log EC50 (pEC50) is 4.94. The same measure, in the same setting: in the case of `CCCCCCOC(=O)C(C#N)c1nc2ccccc2nc1N1CCN(CC)CC1` (stereo not drawn) it was 4.76; in that of `Cc1ccsc1/C=C/c1ccc2cccc(O)c2n1`, 4.96. Same read-out and setting: in the case of `Cc1ccc(NC(=O)c2cc(NC(=O)c3ccco3)ccc2N2CCCCC2)cc1` it was 4.74; in that of `Cc1cccc(N2CCN(C(=O)Cn3sc4nc(C)cc(C)c4c3=O)CC2C)c1` (stereo not drawn), 5.00.

Turning to `N#CCC(=O)Nc1ncn(Cc2ccccc2Cl)n1`, the pEC50 was 4.71. As for `COc1ccc(C(=O)Oc2c(CN3CCOCC3)cc(Cl)c3cccnc23)cc1`, the pEC50 was 5.21. On to `O=C(CSc1cccc2cccnc12)N1CCCC1`, for which the pEC50 is 4.90.

Regarding `O=C(Oc1ccccc1)c1cccc2cccnc12`, the pEC50 was 5.16. Still for that read-out and setting: the figure for `O=c1c(Cl)c(NCCCO)cnn1-c1nc2ccccc2[nH]1` is 5.20; for `COc1ccc2c(c1)c1nc3ccccc3nc1n2CC(=O)OC(C)C` it is 4.81. The same measure, in the same setting: in the case of `COc1cc(C(=O)Oc2c(CN3CCOCC3)cc(Cl)c3cccnc23)cc(OC)c1OC` it was 5.39.

Regarding `Cc1ccc(C)n1NC(=O)c1ccccc1O`, the pEC50 was 4.99. Turning to `N#Cc1c(NCCN)nc(-c2ccco2)c2c1CCCC2`, the pEC50 is 4.93. Still for that read-out and setting: in the case of `CCCCCCc1cc2cc(-c3nnc(-c4ccccc4)o3)c(=O)oc2cc1O` it was 4.69. Still for that read-out and setting: the figure for `CCc1[nH]nc2c1C(c1ccc(Br)s1)C(C#N)=C(N)O2` (stereo not drawn) is 4.87. Still for that read-out and setting: the figure for `CCOC(=O)CSc1cccc2cccnc12` is 4.90; for `CCOC(=O)c1c(NC(=O)CSc2nc(C)cc(C)c2C#N)sc(C(C)=O)c1C` it is 4.87; for `Cc1ccc2oc3c(c(=O)c2c1)C(c1cccc(Br)c1)N(Cc1ccco1)C3=O` (stereo not drawn) it is 4.74.

Consider `COc1cc2nc(N3CCN(C(=O)c4ccco4)CC3)nc(N)c2cc1OC`, for which the pEC50 was 5.09. Still for that read-out and setting: in the case of `Cc1nn(-c2nc3ccccc3s2)c(N)c1Sc1ccc(F)cc1` it was 4.89; in that of `CS(=O)(=O)c1nc(-c2cccs2)cc(C(F)(F)F)n1`, 5.14. The same measure, in the same setting: the figure for `COC(=O)CCS(=O)(=O)c1nc(-c2ccccc2)cc(C(F)(F)F)n1` is 4.84; for `O=c1ccsn1Cc1ccccc1` it is 5.12.

In the case of `CCN(CC)CCn1c2ccccc2c2cnc(N)c(C#N)c21`, the pEC50 is 5.02. On the same count and under the same terms, in the case of `Cc1cc(C)c2oc(-c3ccc(Cl)c(NC(=O)c4ccc(C#N)cc4F)c3)nc2c1` it was 5.16; in that of `CCOC(=O)/C=C/S(=O)(=O)c1ccc(NC(C)=O)cc1`, 5.16; in that of `O=C(Nc1ccc(N2CCOCC2)cc1)Nc1ccc2nc(-c3ccco3)c(-c3ccco3)nc2c1`, 5.66. Still for that read-out and setting: in the case of `COC(=O)NC(=C(Cl)Cl)S(=O)(=O)c1ccccc1` it was 4.91; in that of `c1ccc(-c2nc3nonc3nc2-c2ccccc2)cc1`, 4.82. Take `Oc1ccc(Cl)cc1-c1cc(-c2ccco2)[nH]n1`: the EC50 is > 10 µM (inactive). In the case of `CN1CCN(Cc2cc(COCc3ccccc3)c3cccnc3c2O)CC1`, the pEC50 was 5.53.

Regarding `CC(=O)Nc1ccc(NC2=Nc3ccccc3N3C2=Nc2c(c(C)nn2-c2ccccc2)C3c2ccccc2)cc1` (stereo not drawn), the pEC50 is 4.91. Take `O=S1(=O)C=C(Sc2nnc(-c3ccccc3)o2)c2ccccc21`: the pEC50 was 5.77. Still for that read-out and setting: in the case of `CCOC(=O)c1sc(SCC(=O)Nc2ccc(N(C)C)cc2)nc1N` it was 4.93; in that of `CC(C)(C)c1nn(-c2ccccc2)c2[nH]c(=O)c(CNCc3ccc4c(c3)OCO4)cc12`, 4.69.

For the molecule `CCn1c(=O)cc(C(=O)OC)sc1=Nc1ccc(F)c(F)c1`, the pEC50 is 4.76.

Take `Cn1c(=O)n(C)c2cc(C(=O)Nc3ccc4c(c3)OCO4)ccc21`: the pEC50 was 4.89.

As for `COc1cccc(C(=O)c2sc(NC(C)C)nc2N)c1`, the pEC50 was 4.79. The same measure, in the same setting: the figure for `Cc1ccccc1CS(=O)(=O)c1nnc([C@H](CC(C)C)NC(=O)OC(C)(C)C)o1` is 4.83; for `CC1(C)CC(=O)C2=C(C1)Oc1nc3ccccc3cc1C2C(C#N)C#N` (stereo not drawn) it is 4.84. In the case of `O=C(CCS(=O)(=O)c1ccccc1)Nc1nc2c(s1)CCCC2`, the pEC50 was 4.84.

In the case of `Cn1c(=O)n(C)c2cc(NC(=O)CCl)ccc21`, the pEC50 is 5.00. Regarding `Cc1cc(C)n(-c2nc3ccccc3c(=O)n2OCC(=O)OCc2ccccc2)n1`, the pEC50 was 5.40. Still for that read-out and setting: in the case of `O=c1[nH]c2cc3c(cc2cc1C(c1nnnn1C1CCCCC1)N1CCSCC1)OCCO3` (stereo not drawn) it was 4.70; in that of `Cn1c2ccccc2c(=O)c2c(=O)n(C3CCCCC3)c(-c3cccs3)nc21`, 4.85; in that of `O=C1C=C(c2ccc(Cl)cc2)C(=O)N1Nc1ccccc1`, 4.83. Still for that read-out and setting: the figure for `COc1cc(C(C[N+](=O)[O-])c2c(-c3ccccc3)cc3ccccn23)cc(OC)c1OC` (stereo not drawn) is 4.73. In the case of `O=C(Nc1nccs1)c1c(O)c2cccc3c2n(c1=O)CCC3`, the pEC50 is 4.82. Same read-out and setting: in the case of `COc1ccc(C2=Nn3c(nnc3C3CCCCC3)SC2)cc1OC` it was 4.85; in that of `O=C(c1nn2c(C(F)(F)F)cc(-c3ccco3)nc2c1Br)N1CCCc2ccccc21`, 5.32. Still for that read-out and setting: the figure for `CCOC(=O)c1cnc(-n2nc(C)cc2C)nc1NC1CCCCC1` is 4.85; for `COC(=O)C1=C(O)/C(=C\c2ccc(CNC(=O)C(=O)Nc3ccc(C)cc3)o2)N=C1C` it is 5.03.

As to `O=C1CC(c2ccco2)Cc2nc(Nc3nc(-c4ccccc4)c4ccccc4n3)ncc21` (stereo not drawn), the pEC50 is 4.85. Still for that read-out and setting: in the case of `COc1ccc(-c2cc(C#N)nc(N3CCNCC3)n2)cc1` it was 4.93; in that of `COc1ccc(C(=O)C(CN2CCOCC2)c2ccccc2)cc1` (stereo not drawn), 5.33. Still for that read-out and setting: in the case of `O=C(Oc1ccccc1-c1nnco1)c1ccc(Cl)cc1` it was 5.30.

`COc1ccc(-c2ccc(C#N)c(SCC(=O)Nc3sc4c(c3C#N)CCC4)n2)cc1OC`: the pEC50 is 4.70. Consider `CCn1c(SCC(=O)Nc2cc(C)on2)nc2sc3c(c2c1=O)CCCC3`, for which the EC50 is > 10 µM (inactive).

As to `CN1CCN(S(=O)(=O)c2ccc(NC(=O)Nc3cccc(Cl)c3)cc2)CC1`, the pEC50 is 4.78.

With `COc1ccc(CN=C(C)c2c(C(F)(F)F)[nH]n(-c3nc4ccccc4s3)c2=O)cc1`, the pEC50 was 4.75. For `COc1ccc(-c2nnc(Nc3nc4c(OC)cccc4s3)o2)cc1`, the EC50 was > 10 µM (inactive).

`CN=C1c2cc3cc(OC)ccc3n2CCN1Cc1ccccc1`: the pEC50 is 4.74. For the molecule `COC(=O)C(CC(=O)c1ccc(Br)cc1)n1ccnc1` (stereo not drawn), the pEC50 is 4.83. As for `CCCc1[nH]nc2c1C(c1ccc(Br)s1)C(C#N)=C(N)O2` (stereo not drawn), the negative logarithm of the EC50 (pEC50) was 5.02.

As to `c1ccc2c(c1)oc1c(Nc3ccc(CN4CCOCC4)cc3)ncnc12`, the pEC50 was 4.76.

For `C=CCn1c(SCC(=O)c2c(N)n(CCC)c(=O)n(C)c2=O)nc2sc(CC)cc2c1=O`, the pEC50 is 4.82.

For `COc1ccc(C2Oc3ccccc3C3=C2C(c2cccs2)n2ncnc2N3)cc1` (stereo not drawn), the negative-log EC50 (pEC50) is 4.72. The same measure, in the same setting: the figure for `c1ccc(-c2noc(-c3ccc4c(c3)OCO4)n2)nc1` is 4.98; for `c1ccc(-c2nc(N3CCCCCC3)c3ccccc3n2)nc1` it is 5.76. Same read-out and setting: the figure for `CC(Nc1nc(N2CCCC2)nc2ccccc12)c1ccccc1` (stereo not drawn) is 4.93; for `COc1cc(/C=C/c2ccc3cccc(OC)c3n2)c(OC(C)=O)c([N+](=O)[O-])c1` it is 4.77; for `CC1(C)Cc2c(c(N3CCOCC3)nc3snc(N)c23)CO1` it is 4.96. On the same count and under the same terms, the figure for `CCN(CC)CCn1c(=N)n(CCOc2ccccc2)c2ccccc21` is 4.97; for `CCOC(=O)c1c(CC(C)C)csc1NC=O` it is 4.69; for `O=C1Nc2ccccc2/C1=C/C(=O)c1cccs1` it is 5.17. Consider `Cc1cc(C)c2ccc(N)nc2c1O`, for which the pEC50 is 5.55. On the same count and under the same terms, in the case of `CC(=O)SC(C[N+](=O)[O-])c1cn(C(C)=O)c2ccccc12` (stereo not drawn) it was 4.93; in that of `O=C(Nc1nc(NC(=O)c2ccco2)n(-c2ccccc2)n1)c1ccccc1`, 4.94; in that of `O=C(/C=C/c1ccc(Cl)cc1)c1cccnc1`, 4.71.

Turning to `COC(=O)/C=C1\C(=O)N(c2nc3ccccc3s2)C(=S)N1c1ccc(F)cc1`, the pEC50 is 4.75. On the same count and under the same terms, in the case of `CC(=O)C(C(C)=O)c1c(Cl)c(O)c(O)c2c(C(=O)c3ccccc3)coc12` it was 4.84; in that of `Cc1cc2c(N=O)c(NO)ccc2[nH]1`, 5.53; in that of `CCN(CC)c1ccc2c(c1)oc(=O)c1c(Cl)cc(=O)oc12`, 5.14.

For the molecule `C=CCOC(=O)C1=C(C)NC(SCC(=O)Nc2ccc(C)c(Cl)c2)=C(C#N)C1c1ccco1` (stereo not drawn), the pEC50 is 5.11. Same read-out and setting: in the case of `COc1ccc2nc(Nc3nc(CSc4nnnn4-c4ccccc4)cc(=O)[nH]3)nc(C)c2c1` it was 4.86; in that of `CC(C)c1nnc(NC(=O)CCS(=O)(=O)c2nc(-c3cccs3)cc(C(F)(F)F)n2)s1`, 4.89; in that of `COc1cccc2sc(Nc3nc(C)c(C(C)=O)s3)nc12`, 5.26. On the same count and under the same terms, in the case of `Cc1ccc(C(=O)c2c(C)oc3c2C(=O)C(=O)c2ccccc2-3)cc1` it was 5.46. Still for that read-out and setting: in the case of `COc1ccc(C(=O)Nc2ccccc2C(=O)N(Cc2ccco2)C(C(N)=O)C(C)C)cc1` (stereo not drawn) it was 4.76; in that of `CCN1CCN(c2cc(C)c3cc(NC(=O)c4ccc(OC)c(OC)c4)ccc3n2)CC1`, 4.82. Turning to `CC1=NOC(=O)/C1=C/c1ccc(-c2ccc(Cl)cc2)o1`, the pEC50 was 4.86. On the same count and under the same terms, the figure for `COc1ccc(CC(=O)Nc2ccc(-c3nc4cc(C)ccc4o3)c(O)c2)cc1OC` is 4.73; for `COc1cc(NC(=O)c2cccs2)c(C(=O)OCC(=O)NCc2ccccc2)cc1OC` it is 4.69; for `COc1ccc(-n2nnnc2S(=O)(=O)CC(=O)N2CCCCC2)cc1` it is 5.21. Same read-out and setting: in the case of `O=C(Oc1c(CN2CCOCC2)cc(Cl)c2cccnc12)c1ccc(F)cc1` it was 5.27; in that of `Cc1ccc(-c2csc3ncnc(Sc4nnc(CN5CCCCCC5=O)o4)c23)cc1`, 5.26; in that of `O=C(Cn1c(=O)n(CCCC(=O)NC2CCCC2)c(=O)c2ccccc21)NCCC1=CCCCC1`, 4.71.

What is called pEC50 is the negative decadic logarithm of the EC50, by convention in mol/L. The term EC50 denotes the concentration giving half of the maximal effect.
